ARFGAP1 inhibitor – inhibitors of rat ARFGAP1 GAP activity, primary screen, biochemical, fluorescence polarization, GDP tracer; inhibition, % at 16.5 µM; AID 651572, 2012; Arfgap1-stimulated ARF1 GTP hydrolysis, GDP FP detection; 0.26% of 360,000 active;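 active means inhibition above a per-plate limit, mean inhibition of low control wells plus 3 SD, cut at about 25% in these data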;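 further: 0% = DMSO wells with enzyme and 100% = wells lacking Arfgap1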
Target sequence (Q62848 1-136 limits assumed): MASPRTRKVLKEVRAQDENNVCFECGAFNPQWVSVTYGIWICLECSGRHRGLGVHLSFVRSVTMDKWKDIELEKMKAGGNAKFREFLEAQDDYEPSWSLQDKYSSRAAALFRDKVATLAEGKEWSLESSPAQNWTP
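Replicates: Single well per compound | Assay system: Truncated rat Arfgap1 GAP domain | Control set: No-Arfgap1 wells (100%) versus DMSO full-reaction wells (0%) | Times: Enzyme reaction 120 min at 25 °C after 20 min preincubation | Reagent: Human ARF1(Δ1-17)-GTP substrate | Measured by: Tracer-displacement fluorescence polarization with EDTA stop, 620/688 nm | Measure: Percent inhibition of Arfgap1-stimulated GTP hydrolysis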
ASAP1 GAP inh – inhibitors of human ASAP1 ArfGAP activity, primary screen, biochemical, fluorescence polarization | Arf-GAP with SH3 domain, ANK repeat and PH domain-containing protein 1 (Homo sapiens), … | ASAP1-stimulated ARF1 GTP hydrolysis, GDP FP detection | 0.19% of 360,000 active | inhibition, % at 16.5 µM; in the data active means inhibition above about 25%;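 further: 0% = vehicle with enzyme and substrate and 100% = no enzyme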
Target sequence (Q9ULH1 325-724 limits assumed): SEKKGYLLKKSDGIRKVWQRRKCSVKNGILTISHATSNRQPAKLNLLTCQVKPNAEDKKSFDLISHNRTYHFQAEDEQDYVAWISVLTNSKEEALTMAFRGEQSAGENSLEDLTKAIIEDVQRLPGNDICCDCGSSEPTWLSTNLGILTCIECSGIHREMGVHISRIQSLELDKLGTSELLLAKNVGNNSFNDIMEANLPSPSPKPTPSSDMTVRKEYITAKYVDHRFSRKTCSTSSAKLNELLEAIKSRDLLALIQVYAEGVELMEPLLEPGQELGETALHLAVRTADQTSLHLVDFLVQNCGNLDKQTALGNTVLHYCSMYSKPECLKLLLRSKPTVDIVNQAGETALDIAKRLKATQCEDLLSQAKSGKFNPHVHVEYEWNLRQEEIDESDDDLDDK
esBAF inh – Bmi1 luciferase reporter increase in mESCs, primary screen, esBAF inhibitor project, mouse ES cells, Bmi1 luciferase knock-in, single point; 2% of 350,000 active; reporter increase, % at 12.5 µM; AID 602393, 2012; 24 h; 100% = twice the neutral-well signal; in the data active means activation above about 40%;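 further: 0% = median of the plate's neutral control wells and 100% = double that signal; a rise in the Bmi1 reporter signal indicates esBAF inhibition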
SMARCA2 act – SMARCA2 (BRM) function activators, primary screen, cell-based, luminescence, high throughput | activation, % at 9.1 µM | 1% of 370,000 active | MG213 cells, MMTV-luciferase reporter, dexamethasone, overnight; in the data active means activation above about 7.8%;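 further: 0% = vehicle wells and 100% = reference activator wells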
An asterisk follows results filed as active; ? = inconclusive; . = no result given. The list is not random: actives were taken first. Their share in the collection is about 2.6%.

SMILES	ARFGAP1 inhibitor	ASAP1 GAP inh	esBAF inh	SMARCA2 act
COCOc1ccc(-c2cc(=O)c3c(O)cc(OCOC)cc3o2)cc1	9.7	-1.8	88.5*	7.6
C[C@H]1CN([C@@H](C)CO)C(=O)c2cccc(NC(=O)Nc3ccc(C(F)(F)F)cc3)c2O[C@@H]1CN(C)S(C)(=O)=O	.	.	5.7	.
CCC(=O)N1CCN(c2nc3ccc(Br)cc3s2)CC1	-0.1	-0.1	74.8*	0.1
CC1(C)Cc2c(sc(NC(=O)Nc3ccccc3)c2C(N)=O)CO1	-5.5	15.7	54.7*	2.2
CC(C)Cc1ccc(/C=C/C(=O)NC2CC2)cc1	-6.3	6.8	49.2*	4.8
CCCNC(=O)C[C@@H]1C[C@H]2c3cc(NC(=O)COC)ccc3O[C@H]2[C@@H](CO)O1	.	.	1.6	.
O=C(C1CC1)N1CC[C@@H]2[C@@H](CO)Nc3ccc(Br)cc3[C@@H]21	.	.	2.2	.
Cc1ccc(-n2ncc(Cl)c2C(=O)NCc2ccccc2)cc1	-2.7	-4.3	?	-0.5
Brc1ccc(COc2cccc3cccnc23)cc1	6.3	-6.1	71.0*	6.5
CC(C)C#Cc1cnc2c(c1)C(=O)N([C@@H](C)CO)C[C@H](C)[C@@H](CN(C)C(=O)Nc1ccccc1)O2	.	.	-4.4	.
CC(C)c1ccc(CNc2ccc(N3CCOCC3)cc2)cc1	-14.6	-2.1	6.4	-1.2
CNC[C@H]1Oc2ccc(NC(=O)CCCN(C)C)cc2C(=O)N([C@H](C)CO)C[C@@H]1C	.	.	4.3	.
O=C(NC[C@H]1[C@@H](c2ccccc2)[C@@H](CO)N1CC1CCCC1)c1ccncc1	.	.	1.2	.
NC(=O)c1ccccc1OCC(=O)Nc1ccc2c(c1)CCC2	9.3	0.4	97.4*	-0.3
C[C@@H]1CN([C@@H](C)CO)C(=O)c2cc(NC(=O)Nc3ccc4c(c3)OCO4)ccc2O[C@H]1CN(C)C(=O)Nc1ccccc1	.	.	3.6	.
O=C(Nc1ccc(Cl)c(Cl)c1)c1ccc(Cn2cc(Cl)cn2)cc1	18.4	18.6	68.6*	2.1
COc1ccc(/C=C2\NC(=S)N(CC3CCCO3)C2=O)c(OC)c1 (configuration not stated)	-2.0	8.6	47.9*	3.2
O=C(c1ccco1)[C@@H]1[C@@H]2C(=O)N(c3ccccc3)C(=O)[C@@H]2C2c3ccccc3C=CN21 (some centres not stated)	1.7	34.1*	.	2.4
O=C(C[C@@H]1C[C@@H]2c3cc(NC(=O)C4CCC4)ccc3O[C@@H]2[C@@H](CO)O1)NC1CCCCC1	.	.	7.5	.
O=C1C(=O)c2c(C(=O)c3ccccc3)coc2-c2ccccc21	-0.6	-5.9	66.8*	-0.6
O=C(c1cccnc1)N1C[C@H]2[C@@H](c3ccccc31)[C@H](CO)N2CC1CCCC1	.	.	-2.0	.
CN(C)C(=O)C[C@@H]1C=C[C@H](NS(=O)(=O)c2ccccc2)[C@@H](CO)O1	.	.	1.9	.
O=C(CSc1cccs1)Nc1cccc2ccccc12	-2.5	-1.5	71.7*	2.4
O=C(c1ccco1)N1CCCC(Nc2ccc3c(c2)OCCO3)C1 (configuration not stated)	-8.1	3.0	43.0*	4.1
C[C@H]1CN([C@@H](C)CO)C(=O)c2cc(NS(=O)(=O)c3ccc(Cl)cc3)ccc2O[C@@H]1CN(C)Cc1ccc(C(F)(F)F)cc1	.	.	-7.0	.
SMILES	ARFGAP1 inhibitor	ASAP1 GAP inh	esBAF inh	SMARCA2 act
CC(C)(C)OC(=O)N1CCC(CNC(=O)Nc2ccccc2)CC1	7.7	-13.2	.	-0.1
CC(C)OC(=O)N(C)C[C@H]1OCc2ccccc2-c2c(n(C)c3ccccc23)C(=O)N([C@@H](C)CO)C[C@H]1C	.	.	0.8	.
CCCNC(=O)N(C)C[C@@H]1Oc2ncc(C3=CCCC3)cc2C(=O)N([C@@H](C)CO)C[C@@H]1C	.	.	-4.3	.
O=C(Nc1ccccc1)c1cc2ccccc2s1	12.4	3.9	45.3*	0.3
C[C@@H]1CN([C@@H](C)CO)C(=O)c2cccc(NS(=O)(=O)c3ccccc3)c2O[C@H]1CN(C)CC1CCCCC1	.	.	3.8	.
Cc1ccc(CNc2ccc(N3CCOCC3)cc2)cc1	-12.8	1.1	64.3*	-2.1
COc1cccc(N/N=C/c2cccc(Br)c2O)c1	2.3	-0.6	52.7*	-0.4
O=C(NC1CC(=O)c2sccc21)c1ccc(Cl)cc1Cl (configuration not stated)	7.8	-0.5	42.7*	7.5
O=C(Nc1nnc(-c2ccccc2)s1)c1ccc(F)cc1	8.2	3.3	46.6*	2.7
O=C(Nc1cccc(-c2ccc(N3CCOCC3)nn2)c1)c1ccc([N+](=O)[O-])cc1	9.8	-0.2	52.1*	3.5
COc1ccc(-c2csc(N(CC(C)C)C(=O)c3ccco3)n2)cc1	4.0	10.7	10.5	1.6
O=C(CCc1nnc(C2(c3ccc(Cl)cc3)CCC2)o1)NC1CC1	6.7	10.2	.	-3.1
COc1cccc(C=NN2CCCCCC2)c1OC	-1.9	0.3	45.0*	4.4
Cc1cccc(C)c1OCC(=O)Nc1ccc2c(c1)OCCO2	9.1	-10.1	43.0*	6.4
c1ccc(-n2nnc(-c3cccnc3)n2)cc1	-3.4	1.9	58.2*	4.9
COc1ccc(C(=O)O/N=C(\N)c2cccc(C)c2)cc1OC	-7.0	-0.6	68.8*	3.9
CN=C(c1ccc(C)cc1)n1c(=S)nc(-c2ccc(C)cc2)n(C)c1=S	-2.0	5.5	82.9*	-0.1
CCCn1nnc(NC(=O)c2ccc(-c3ccccc3)cc2)n1	7.8	6.2	41.2*	0.9
C[C@@H]1CCCCO[C@@H](CN(C)Cc2ccc3c(c2)OCO3)[C@H](C)CN([C@@H](C)CO)C(=O)c2cc(NC(=O)Nc3ccc(F)cc3)ccc2O1	.	.	-5.5	.
CC(=O)Nc1ccc(NC(=O)CSc2ccc(C(F)(F)F)cc2[N+](=O)[O-])cc1	-3.6	7.2	.	2.2
CCCOC(=S)N/C(=N\S(=O)(=O)c1ccccc1)c1ccccc1	11.9	3.3	-0.9	7.9*
COc1cccc(C(=O)Nc2ccc3c(c2)C(=O)N(C)C[C@@H](OC)[C@@H](C)CN(CCc2ccccc2)[C@@H](C)CO3)c1	.	.	6.6	.
O=C1CC(c2ccc3c(c2)OCCO3)Oc2ccccc21 (configuration not stated)	5.8	-2.3	84.4*	3.7
C[C@H](CO)N1C[C@H](C)[C@@H](CN(C)S(=O)(=O)c2cn(C)cn2)Oc2ccc(NS(=O)(=O)c3ccc(Cl)cc3)cc2CC1=O	.	.	3.7	.
Cc1ccc2nc(-c3ccc(NC(=O)CSc4ccccc4)cc3)[nH]c2c1	-3.7	-0.2	-1.9	4.0
O=C1CC(c2ccc3c(c2)OCCO3)Oc2ccc([N+](=O)[O-])cc21 (configuration not stated)	-3.3	-6.1	13.9	-2.8
O=C(CCS(=O)(=O)c1ccc(Cl)cc1)NCCN1C(=O)S/C(=C\c2ccccc2F)C1=O	0.1	7.3	.	-0.7
Cc1ccc(-n2ncc3c(NCc4ccccn4)ncnc32)c(C)c1	-3.7	7.6	19.2	-3.6
O=C(c1ccc2ccccc2c1)N1CCN(Cc2ccccc2)CC1	-2.4	-13.7	68.9*	-0.6
O=C(CSC1=NCCS1)Nc1cccc2ccccc12	-7.4	-5.0	-0.9	0.1
